The values below come from ChEMBL document CHEMBL1152411, “Antiplasmodial isoflavanones from the roots of Sophora mollis” (J Nat Prod, 2009).

In general, IC50 refers to the concentration that inhibits the measured activity by half.

One data set deals with Plasmodium falciparum. In words: Antiplasmodial activity against chloroquine-sensitive Plasmodium falciparum D10. Format: functional, organism-based. The method in brief:
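Asexual erythrocytic-stage P. falciparum kept in continuous in vitro culture (Trager–Jensen). Activity measured by the parasite lactate dehydrogenase assay, with chloroquine diphosphate as reference drug.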

A further data set relates to CHO. In words: Cytotoxicity against CHO cells by MTT assay. Format: cell-based, Cricetulus griseus. The method, boiled down:
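Chinese hamster ovary (CHO) cells; growth and survival measured by MTT assay. Samples run in triplicate on one occasion, with emetine dihydrochloride as reference drug.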

Data set [1] is described as follows: Selectivity index, ratio of IC50 for CHO cells to IC50 for chloroquine-sensitive Plasmodium falciparum D10. Format: toxicity, cell-based. The conditions noted are these: hamster; read-out: Ratio IC50.
The mark [2] stands for this setting: Plasmodium falciparum, D10, read-out: IC50.
Where [3] appears, read: Cricetulus griseus, CHO, read-out: IC50.

For `O=c1c(-c2ccc(O)cc2)coc2c(O)c(O)ccc12`, the half-maximal inhibitory concentration (IC50) was 17.8 µM in the data set with Plasmodium falciparum (setting [2]) and “Not Active” in the data set with CHO (cho).

Turning to `O=c1cc(-c2ccc(O)c(O)c2)oc2cc(O)ccc12`, the IC50 was found to be 19.3 µM in the data set on Plasmodium falciparum (setting [2]) and 49.3 µM in the data set with CHO (setting [3]). For the same compound, the selectivity ratio in data set [1] came to 3.

Consider `Oc1ccc2c(c1)OC[C@@H]1c3cc4c(cc3O[C@H]21)OCO4` [(+)-MAACKIAIN], for which the IC50 in the data set on Plasmodium falciparum (setting [2]) was 177 µM; in the data set with CHO (cho), “Not Active”.

Turning to `CC[C@H]1CN2CCc3cc(OC)c(OC)cc3[C@@H]2C[C@@H]1C[C@H]1NCCc2cc(OC)c(OC)cc21` [EMETINE], the IC50 in the data set with CHO (setting [3]) was determined as 0.12 µM.

As for `O=C(/C=C/c1ccc(O)cc1)c1ccc(O)cc1O` [ISOLIQUIRITIGENIN], the IC50 with Plasmodium falciparum (setting [2]) was found to be 32 µM; in the data set with CHO (setting [3]), 45.9 µM. Also, in data set [1], the selectivity ratio was 1.

Consider `COc1cc2ccc(=O)oc2cc1O` [SCOPOLETIN], for which the figures for the IC50 with Plasmodium falciparum (setting [2]) and in the data set with CHO (cho) were 494 µM and “Not Active”, respectively.

In the case of `COc1c([C@]2(O)COc3c4c(cc(O)c3C2=O)OC(C)(C)CC4)ccc2c1CCC(C)(C)O2` [SOPHONOROL C], the values for the IC50 in the data set with Plasmodium falciparum (setting [2]) and with CHO (cho) were 12.9 µM and “Not Active”, respectively.

As for `COc1c(O)cc([C@]2(O)COc3cc(O)cc(O)c3C2=O)c(OC)c1CC=C(C)C` [SOPHONOROL D], the IC50 worked out at 106 µM in the data set on Plasmodium falciparum (setting [2]) and 172 µM with CHO (setting [3]). The selectivity ratio in data set [1] worked out at 2.

On to `COc1ccc([C@]2(O)COc3c(CC=C(C)C)c(O)cc(O)c3C2=O)c(OC)c1CC=C(C)C` [SOPHONOROL E], for which the results for the IC50 in the data set with Plasmodium falciparum (setting [2]) and in the data set with CHO (setting [3]) were 12.8 µM and 169 µM, respectively. In addition, the selectivity ratio in data set [1] was 13.

With `COc1cc(O)c2c(c1CC=C(C)C)OC[C@@](O)(c1ccc(O)c(CC=C(C)C)c1OC)C2=O` [SOPHONOROL F], in the data set on Plasmodium falciparum (setting [2]), the IC50 was determined as 41 µM. Also, the selectivity ratio in data set [1] was 3.

`CC1(C)C=Cc2c(ccc([C@]3(O)COc4cc(O)cc(O)c4C3=O)c2O)O1` [SOPHORONOL A]: the IC50 entry in the data set with Plasmodium falciparum and in the data set with CHO (cho) was “Not Active” each time.

`COc1c([C@]2(O)COc3cc(O)cc(O)c3C2=O)ccc2c1C=CC(C)(CO)O2` (stereo not given in full) [SOPHORONOL B]: the IC50 result with Plasmodium falciparum and in the data set on CHO (cho) was “Not Active” throughout.

`COc1c(C2(O)COc3cc(O)cc(O)c3C2=O)ccc2c1C=CC(C)(C)O2` (stereo not given) [SOPHORONOL]: the IC50 with Plasmodium falciparum (setting [2]) came out at 114 µM; in the data set with CHO (setting [3]) it was 223 µM. The selectivity ratio in data set [1] is 2.
